Data from ChEMBL document CHEMBL1821659, “N-Benzyl-3-sulfonamidopyrrolidines are a New Class of Bacterial DNA Gyrase Inhibitors” (ACS Med Chem Lett, 2011).
Values after ≈ are worked out from the molar mass of the structure shown. Active and inactive are the calls of the source. The calls are words filed in the database; no cut-off is given here.

Legend:
[1] = system: Salmonella enterica; test: Antimicrobial activity against Salmonella enterica ATCC 19585 after 14 hrs by macrodilution method in presence of efflux pump inhibitor 60 uM MC-207,110; format: functional; settings: ATCC 19585, 14 h
How it was run: (§1)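 Run on wild-type strains, with 60 μM of the efflux pump inhibitor MC-207,110 added to potentiate compound activity.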

[2] = system: Enterococcus faecalis; test: Antimicrobial activity against Enterococcus faecalis 1131 after 14 hrs by macrodilution method; format: functional; settings: Enterococcus faecalis, 1131, 14 h
[3] = system: Streptococcus pneumoniae; test: Antimicrobial activity against Streptococcus pneumoniae ATCC 10813 after 24 hrs by macrodilution method; format: functional; settings: ATCC 10813, 24 h
[4] = system: Pseudomonas aeruginosa; test: Antimicrobial activity against Pseudomonas aeruginosa K after 16 hrs by microdilution method in presence of efflux pump inhibitor 60 uM MC-207,110; format: functional
[5] = system: Salmonella enterica; test: Antimicrobial activity against Salmonella enterica ATCC 19585 after 14 hrs by microdilution method in presence of efflux pump inhibitor 60 uM MC-207,110; format: functional; settings: ATCC 19585, 14 h
[6] = system: Escherichia coli; test: Antimicrobial activity against Escherichia coli BW25113 delta tolC after 14 hrs by macrodilution method; format: functional
How it was run: (§2)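 MIC determined in the E. coli BW25113 ΔtolC drug-pump knockout, which lacks a functional AcrAB-TolC multidrug efflux pump. The pump inhibitor was applied only to the wild-type strains.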

[7] = system: Streptococcus pneumoniae; test: Antimicrobial activity against Streptococcus pneumoniae ATCC 10813 after 24 hrs by microdilution method; format: functional; settings: ATCC 10813, 24 h
[8] = system: Staphylococcus aureus; test: Antimicrobial activity against Staphylococcus aureus FRI 100 after 14 hrs by macrodilution method; format: functional; settings: FRI 100, 14 h
[9] = system: Escherichia coli; test: Antimicrobial activity against Escherichia coli BW25113 after 14 hrs by macrodilution method in presence of efflux pump inhibitor 60 uM MC-207,110; format: functional; settings: BW25113, 14 h; how it was run: as §1
[10] = system: Escherichia coli; test: Antimicrobial activity against Escherichia coli BW25113 after 14 hrs by microdilution method in presence of efflux pump inhibitor 60 uM MC-207,110; format: functional; settings: BW25113, 14 h
[11] = system: Pseudomonas aeruginosa; test: Antimicrobial activity against Pseudomonas aeruginosa K after 16 hrs by macrodilution method in presence of efflux pump inhibitor 60 uM MC-207,110; format: functional; how it was run: as §1
[12] = Inhibition of Escherichia coli DNA gyrase assessed as DNA supercoiling using pUC19 as substrate after 30 mins by agarose gel electrophoresis
How it was run: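 Gel-based supercoiling assay on pUC19. Supercoiled, linear and relaxed pUC19 were run as marker lanes. Test compounds were applied at a range of μM concentrations.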

[13] = system: Escherichia coli; test: Antimicrobial activity against Escherichia coli BW25113 delta tolC after 14 hrs by microdilution method; format: functional; how it was run: as §2
[14] = system: Staphylococcus aureus; test: Antimicrobial activity against Staphylococcus aureus FRI 100 in presence of reserpine after 14 hrs; format: functional, organism-based
[15] = system: Nucleic Acid; test: Induction of DNA damage at Escherichia coli supercoiled pUC19 bound to DNA gyrase assessed as dsDNA breaks in the absence of ATP at =<3.3 mM after 1 hrs by agarose gel electrophoresis; format: nucleic-acid assay
[16] = system: Enterococcus faecalis; test: Antimicrobial activity against Enterococcus faecalis 1131 after 14 hrs; format: functional, organism-based
[17] = system: Enterococcus faecalis; test: Antimicrobial activity against Enterococcus faecalis 1131 in presence of reserpine after 14 hrs; format: functional, organism-based

Structure (SMILES) | MIC [1] | MIC [2] | MIC [3] | MIC [4] | MIC [5] | MIC [6] | MIC [7] | MIC [8] | MIC [9] | MIC [10] | MIC [11] | IC50 [12] | MIC [13] | Activity [14] | Activity [15] | Activity [16] | Activity [17]
Cc1ccc(F)cc1S(=O)(=O)N[C@@H]1CCN(Cc2ccc(OC(C)C)cc2)C1 | 80 µM | > 160 µM | 160 µM (≈ 65 µg/mL) | 80 µM | 80 µM | 10 µM (≈ 4.07 µg/mL) | 160 µM (≈ 65 µg/mL) | > 160 µM | 40 µM | 40 µM | 80 µM | 3300 nM | – | – | – | – | –
Cc1ccc(F)cc1S(=O)(=O)N[C@H]1CCN(Cc2ccc(OC(C)C)cc2)C1 | – | – | – | – | – | 140 µM (≈ 56.9 µg/mL) | – | – | – | – | – | 40800 nM | 140 µM (≈ 56.9 µg/mL) | – | – | – | –
Cc1ccc(F)cc1S(=O)(=O)NC1CCN(Cc2ccc(OC(C)C)cc2)C1 (stereo not drawn) | – | – | – | – | – | – | – | – | – | – | – | – | – | inactive | inactive | inactive | inactive
Cc1ccc(F)cc1S(=O)(=O)NC1CCN(Cc2ccc(CC(C)C)cc2)C1 (stereo not drawn) [GYRAMIDE B] | 20 µM | > 160 µM | 20 µM (≈ 8.09 µg/mL) | 40 µM | 20 µM | 5 µM (≈ 2.02 µg/mL) | – | 80 µM (≈ 32.4 µg/mL) | 40 µM | 40 µM | 40 µM | 700 nM | – | inactive | – | inactive | inactive
Cc1ccc(F)cc1S(=O)(=O)NC1CCN(Cc2ccc(-c3ccccc3)cc2)C1 (stereo not drawn) [GYRAMIDE C] | 10 µM | > 160 µM | 10 µM (≈ 4.25 µg/mL) | 20 µM | 10 µM | 2.5 µM (≈ 1.06 µg/mL) | – | 20 µM (≈ 8.49 µg/mL) | 20 µM | 20 µM | 20 µM | 1100 nM | 2.5 µM (≈ 1.06 µg/mL) | inactive | – | inactive | inactive
